Results of several laboratories.
Each line is one published result; the experiments were not run side by side.
Target: Glycogen synthase kinase-3 alpha (GSK3A, Homo sapiens, UniProt P49840)

SMILES	effect on	method	tested at	remaining binding
Nc1ncc2c(n1)-c1c([nH]c3ccc(C#CC4CC4)cc13)CCCC2	binding	competition with immobilised ligand	1 µM	57%
COc1cnc(Nc2cccc(S(N)(=O)=O)c2)nc1N1CCN(c2ccccc2)CC1	binding	competition with immobilised ligand	1 µM	99%
N[C@H]1CCN(c2nccc(-c3cnn4ncccc34)n2)C1	binding		1 µM	86%
COc1ccc2c(c1)O[C@@H](c1ccc(OC)c(OC)c1)C[C@H]2NC(=O)C1(c2ccc3c(c2)OC(F)(F)O3)CC1	cell-free assay	competition with immobilised ligand	1 µM	100%
CN(C)c1ncc(F)c(-c2cnn3ncccc23)n1	binding		1 µM	82%
c1cncc(-c2cccc(Nc3nccc(NC4CCCCC4)n3)c2)c1	binding	competition with immobilised ligand	10 µM	65%
CCN1CCN(Cc2ccc(C(=O)Nc3ccc(C)c(Oc4ccc5c(c4)CC(=O)N5)c3)cc2C(F)(F)F)CC1	binding	competition with immobilised ligand	1 µM	100%
O=C(c1ccc(Nc2ncc(Cl)c(-c3cc4ccccc4s3)n2)cc1)N1CCC(N2CCCC2)CC1	binding	competition with immobilised ligand	1 µM	11%
CN1CCN(c2cnc3c(C4CCN(C(=O)c5ccc(OC(F)(F)F)cc5N)CC4)ncnc3c2)CC1	cell-free assay	competition with immobilised ligand	1 µM	100%
FC(F)(F)Oc1cccc(-c2cnc3ccc(-c4ccncc4)nn23)c1	cell-free assay	competition with immobilised ligand	5 µM	44%
Cc1nc(C2CCN(C(=O)c3ccc(OC(F)(F)F)cc3N)CC2)c2ncc(N3CCN(C)CC3)cc2n1	cell-free assay	competition with immobilised ligand	1 µM	85%
C[C@@H]1CCN(c2nccc(-c3cnn4ncccc34)n2)C1	binding		1 µM	80%
O=C(c1ccc(Nc2nccc(-c3cc4ccccc4s3)n2)cc1)N1CCC(N2CCCC2)CC1	binding	competition with immobilised ligand	1 µM	82%
O=C(Nc1c[nH]nc1C(=O)NC1CCNCC1)c1cc(F)cc(F)c1	binding	competition with immobilised ligand	1 µM	14%
COc1ccnn2ncc(-c3ccnc(N(C)C)n3)c12	binding		1 µM	96%
Cn1nc(C(=O)NCc2ccc(C(=O)O)cc2)cc1-c1ccc2[nH]ccc2c1	cell-free assay	competition with immobilised ligand	0.1 µM	61%
F[C@@H]1CCN(c2nccc(-c3cnn4ncccc34)n2)C1	binding		1 µM	100%
CC(C)(O)c1cncc(-c2nc3ccc(F)cc3n2C2CC2)c1	cell-free assay	competition with immobilised ligand	1 µM	100%
Cc1cnc(Nc2ccc(C(=O)N3CCC(N4CCCC4)CC3)cc2)nc1-c1cc2ccccc2s1	binding	competition with immobilised ligand	1 µM	43%
COCCOc1nc(-c2ccc(Cl)nc2)nc2c1CN(C(=O)c1ncn3ccccc13)CC2	cell-free assay	competition with immobilised ligand	0.1 µM	100%
CC1CCCN1c1nccc(-c2cnn3ncccc23)n1 (stereo not drawn)	binding		1 µM	94%
